Test results from ChEMBL document CHEMBL3232870, “Discovery of 3-(4-methanesulfonylphenoxy)-N-[1-(2-methoxy-ethoxymethyl)-1H-pyrazol-3-yl]-5-(3-methylpyridin-2-yl)-benzamide as a novel glucokinase activator (GKA) for the treatment of type 2 diabetes mellitus” (Bioorg Med Chem, 2014).

Legend:
[1] = Apparent permeability of the compound by PAMPA; format: physicochemical
Salmonella typhimurium [2] = test: Genotoxicity in Salmonella typhimurium TA100 assessed as increase in number of revertants at 1.5 to 5000 ug/plate by Ames test in presence of S9 fraction; format: toxicity, organism-based; conditions: salmonella enterica subsp. enterica serovar typhimurium
Summary of the method: (§1)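 Ames reverse mutation test by direct plate incorporation in S. typhimurium TA98 and TA100, with or without Aroclor 1254-induced rat liver S9 mix. Compound in DMSO at 1.5–5000 µg/plate, plated in top agar, incubated 37 °C for about 50 h, then revertant colonies counted. Plates were checked for precipitation and cytotoxicity. A positive was a reproducible, dose-related increase in revertants of more than 2-fold.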

[3] = Tmax in female Sprague-Dawley rat at 250 mg/kg, po measured on day 14; format: ADME, organism-based; design: dose 250 mg/kg, route oral; conditions: in vivo
Summary of the method: (§2)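 Sprague–Dawley rats of both sexes, 5 weeks old at arrival, received daily oral gavage at 0, 250, 500 or 1000 mg/kg/day for 14 days. Vehicle was 0.5% methylcellulose at 10 mL/kg. Toxicokinetics were taken on Day 1 and Day 14. Necropsy was by Day 15. Testis was fixed in modified Davidson's fixative, paraffin-sectioned and H&E-stained, with histopathology on control and high-dose groups only.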

Hepatocyte = test: Induction of 2-Deoxy-D-[3H]-glucose uptake in rat Hepatocytes using 5.5 mM glucose after 4 hrs by liquid scintillation counting; format: functional
Summary of the method: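 Rat primary hepatocytes, isolated by collagenase liver perfusion, viability over 85%. Cells attached 36 h on collagen I in MEM with 10% FBS, then serum-starved 12 h. Incubated 4 h in serum-free MEM with 5.5 mM glucose and 2-deoxy-D-[3H]-glucose, with or without compound. Washed in ice-cold PBS, lysed in 0.1 N NaOH, scintillation counted, expressed as % increase over control.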

[4] = AUC (0 to t) in female Sprague-Dawley rat at 1000 mg/kg, po measured on day 14; format: ADME, organism-based; design: dose 1000 mg/kg, route oral; conditions: plasma
Summary of the method: (§3)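 Sprague–Dawley rats, 5 weeks old at arrival, both sexes. Given the compound by oral gavage once daily for 14 days at 0, 250, 500 or 1000 mg/kg/day, with 0.5% methylcellulose as vehicle. Toxicokinetic parameters were determined on Day 1 and Day 14.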

[5] = Tmax in male Sprague-Dawley rat at 1000 mg/kg, po measured on day 14; format: ADME, organism-based; design: dose 1000 mg/kg, route oral; conditions: in vivo; summary of the method: as §2
[6] = AUC in Sprague-Dawley rat at 3 mg/kg, iv and 10 mg/kg, po; format: ADME, organism-based; conditions: plasma
Summary of the method: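 Male ICR mice and 7-week-old SD rats received a 3 mg/kg intravenous bolus or a 10 mg/kg oral gavage dose. Plasma was deproteinized with acetonitrile (2 volumes) and compound measured by HPLC. Parameters came from noncompartmental analysis.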

[7] = Oral bioavailability in ICR mouse at 10 mg/kg; format: ADME, organism-based; conditions: in vivo
Summary of the method: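 Male ICR mice and 7-week-old SD rats received a 3 mg/kg iv bolus or a 10 mg/kg oral gavage dose. Plasma was precipitated with 2 volumes of acetonitrile and analysed by HPLC. Parameters came from noncompartmental analysis.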

Salmonella typhimurium [8] = test: Genotoxicity in Salmonella typhimurium TA100 assessed as increase in number of revertants at 1.5 to 5000 ug/plate by Ames test in absence of S9 fraction; format: toxicity, organism-based; conditions: salmonella enterica subsp. enterica serovar typhimurium; summary of the method: as §1
[9] = Cmax in male Sprague-Dawley rat at 500 mg/kg, po measured on day 1; format: ADME, organism-based; design: dose 500 mg/kg, route oral; conditions: in vivo; summary of the method: as §3
Salmonella typhimurium [10] = test: Genotoxicity in Salmonella typhimurium TA98 assessed as increase in number of revertants at 1.5 to 5000 ug/plate by Ames test in absence of S9 fraction; format: toxicity, organism-based; conditions: salmonella enterica subsp. enterica serovar typhimurium; summary of the method: as §1
[11] = AUC (0 to t) in female Sprague-Dawley rat at 500 mg/kg, po measured on day 14; format: ADME, organism-based; design: dose 500 mg/kg, route oral; conditions: plasma; summary of the method: as §3
[12] = Cmax in male Sprague-Dawley rat at 250 mg/kg, po measured on day 1; format: ADME, organism-based; design: dose 250 mg/kg, route oral; conditions: in vivo; summary of the method: as §3
Hexokinase-4 = molecular target: T1, Hexokinase-4 (Homo sapiens, UniProt P35557); test: Activation of recombinant human pancreatic glucokinase using 10 mM glucose by spectrophotometry
T1 sequence (P35557 whole entry): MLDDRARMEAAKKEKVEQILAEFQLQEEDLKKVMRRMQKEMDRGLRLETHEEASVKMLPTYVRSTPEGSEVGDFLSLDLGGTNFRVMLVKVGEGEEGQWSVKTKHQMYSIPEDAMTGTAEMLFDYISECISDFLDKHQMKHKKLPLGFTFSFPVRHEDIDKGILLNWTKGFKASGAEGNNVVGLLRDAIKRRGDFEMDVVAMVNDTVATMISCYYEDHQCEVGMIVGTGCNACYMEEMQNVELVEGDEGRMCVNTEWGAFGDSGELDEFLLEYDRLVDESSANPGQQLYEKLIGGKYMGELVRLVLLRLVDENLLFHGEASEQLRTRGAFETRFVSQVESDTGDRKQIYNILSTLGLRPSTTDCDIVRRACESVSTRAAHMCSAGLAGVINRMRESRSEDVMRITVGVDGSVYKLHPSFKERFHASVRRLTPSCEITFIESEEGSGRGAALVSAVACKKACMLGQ
Summary of the method: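 Purified recombinant human pancreatic glucokinase, compounds in DMSO. Buffer: 25 mM HEPES pH 7.4, 10 mM glucose, 25 mM KCl, 1 mM MgCl2, 1 mM DTT, 1 mM ATP, 1 mM NADP, 2.5 U/mL G6PDH. Activity was expressed against DMSO-only control (100%). EC50 came from 12 concentrations fitted to a variable-slope sigmoidal curve. Values are means of three duplicate runs.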

[13] = Tmax in female Sprague-Dawley rat at 1000 mg/kg, po measured on day 1; format: ADME, organism-based; design: dose 1000 mg/kg, route oral; conditions: in vivo; summary of the method: as §2
Cytochrome P450 2D6 = Cytochrome P450 2D6 (Homo sapiens, UniProt P10635); test: Inhibition of CYP2D6 in human liver microsomes; format: ADME
Summary of the method: (§4)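 Pooled human liver microsomes at 0.25 mg/mL, each with a CYP-selective substrate and test compound up to 25 µM, preincubated at 37 °C. It is stopped on ice with ice-cold acetonitrile and centrifuged, and the supernatant is analysed by LC–MS/MS.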

Cytochrome P450 2C8 = molecular target: T2, Cytochrome P450 2C8 (Homo sapiens, UniProt P10632); test: Inhibition of CYP2C8 in human liver microsomes; format: ADME; summary of the method: as §4
T2 sequence (P10632 whole entry): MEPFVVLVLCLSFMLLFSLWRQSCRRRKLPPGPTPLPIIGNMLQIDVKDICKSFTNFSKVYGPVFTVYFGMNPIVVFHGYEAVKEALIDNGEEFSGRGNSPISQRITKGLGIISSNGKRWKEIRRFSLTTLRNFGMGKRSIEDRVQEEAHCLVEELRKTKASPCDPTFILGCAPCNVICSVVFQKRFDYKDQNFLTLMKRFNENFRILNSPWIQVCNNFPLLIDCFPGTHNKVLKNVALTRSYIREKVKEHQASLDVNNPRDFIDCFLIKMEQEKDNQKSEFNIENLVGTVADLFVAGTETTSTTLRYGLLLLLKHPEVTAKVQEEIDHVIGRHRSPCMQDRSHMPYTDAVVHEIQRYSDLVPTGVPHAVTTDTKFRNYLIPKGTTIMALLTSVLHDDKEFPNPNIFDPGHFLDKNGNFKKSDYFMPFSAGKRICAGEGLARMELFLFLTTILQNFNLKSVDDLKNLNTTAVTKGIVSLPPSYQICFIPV

[14] = Cmax in female Sprague-Dawley rat at 250 mg/kg, po measured on day 1; format: ADME, organism-based; design: dose 250 mg/kg, route oral; conditions: in vivo; summary of the method: as §3
[15] = Tmax in male Sprague-Dawley rat at 500 mg/kg, po measured on day 14; format: ADME, organism-based; design: dose 500 mg/kg, route oral; conditions: in vivo; summary of the method: as §2

Sequence of Cytochrome P450 2D6 (P10635 whole entry): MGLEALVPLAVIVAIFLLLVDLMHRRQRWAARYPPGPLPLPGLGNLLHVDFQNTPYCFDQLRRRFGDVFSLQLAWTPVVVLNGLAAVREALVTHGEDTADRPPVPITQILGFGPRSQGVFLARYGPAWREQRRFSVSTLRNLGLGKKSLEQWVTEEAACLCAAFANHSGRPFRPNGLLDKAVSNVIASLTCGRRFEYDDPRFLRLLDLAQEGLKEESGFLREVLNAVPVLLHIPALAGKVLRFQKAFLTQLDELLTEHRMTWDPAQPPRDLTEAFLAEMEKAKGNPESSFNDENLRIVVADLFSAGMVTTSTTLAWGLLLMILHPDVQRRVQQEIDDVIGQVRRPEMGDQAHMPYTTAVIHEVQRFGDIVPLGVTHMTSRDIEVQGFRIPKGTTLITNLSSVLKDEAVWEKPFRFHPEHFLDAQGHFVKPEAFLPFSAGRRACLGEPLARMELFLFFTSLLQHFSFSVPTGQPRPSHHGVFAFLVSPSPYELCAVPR

- Papp [1]: 2.62 ×10⁻⁶ cm/s
- Tmax [3]: 1.3 h
- AUC(0-t) [4]: 24000 ng·h/mL
- Tmax [5]: 5 h
- AUC [6]: 3800 ng·h/mL
- bioavailability [7]: 24%
- Cmax [9]: 4100 ng/mL
- AUC(0-t) [11]: 16300 ng·h/mL
- Cmax [12]: 3060 ng/mL
- EC50 (Hexokinase-4): 315 nM
- Tmax [13]: 2.7 h
- inhibition (INH) (Cytochrome P450 2D6): Not Active
- inhibition (INH) (Cytochrome P450 2C8): Not Active
- Cmax [14]: 3450 ng/mL
- Tmax [15]: 3 h
SMILES: COCCOCn1ccc(NC(=O)c2cc(Oc3ccc(S(C)(=O)=O)cc3)cc(-c3ncccc3C)c2)n1
- Activity (Salmonella typhimurium [2]): Non-toxic
- fold change (FC) (Hepatocyte): 2.23
- Activity (Salmonella typhimurium [8]): Non-toxic
- Activity (Salmonella typhimurium [10]): Non-toxic
